The test system of data set [1] is Mycobacterium tuberculosis. The data set can be described thus: Antitubercular activity against Mycobacterium tuberculosis H37Rv by Alamar blue assay. The data set is classed as functional, organism-based. The essentials: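 M. tuberculosis H37Rv (ATCC 27294) grown in BACTEC 12B medium and tested by Microplate Alamar Blue Assay. Ten 2-fold dilutions, typically from 100 to 0.19. IC90 is the concentration giving a 90% drop in fluorescence relative to controls.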

Data set [2] in a line: Cytotoxicity against african green monkey Vero cells after 72 hrs by cell titer-glo assay. The settings on record: chlorocebus sabaeus. The format is cell-based. The method, boiled down:
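Vero cells, run alongside the TB dose-response assay; compound exposure 72 h, then viability read by ATP-based luminescence (CellTiter-Glo). CC50 taken from the dose–response curve by curve fitting.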

The nature of data set [3]: Selectivity index, ratio of CC50 for african green monkey Vero cells to IC90 for Mycobacterium tuberculosis H37Rv. The format is toxicity, cell-based. Particulars: read-out: Selectivity Index. The essentials: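 Vero cells run in parallel with the TB dose-response assay. Viability is read after 72 h exposure by CellTiter-Glo luminescence, which quantifies cellular ATP. CC50 is fitted from the dose-response curve. IC90 for H37Rv comes from the MABA fluorescence readout, as a 90% reduction relative to controls.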

In brackets after ≈: the same amount, converted by molar mass.

The term IC50 denotes the midpoint of a concentration-inhibition curve. The IC90 is the point of the concentration-response curve where the effect stands at 90%. By CC50 is commonly meant the concentration at which the toxic effect on the cells reaches its halfway point.

In data set [1], `COc1ccc(O)c(-c2csc(N/N=C(\C)c3ccncc3)n2)c1` showed an IC50 greater than 100 µg/mL and an IC90 greater than 100 µg/mL.

For `C/C(=N\Nc1nc(-c2cccs2)cs1)c1ccccn1`, in data set [1], the IC50 turned out to be 48.4 µg/mL (≈ 161 µM) and the IC90 was found to be 55.2 µg/mL (≈ 184 µM).

Regarding `C/C(=N\Nc1nc(-c2cccs2)cs1)c1cccnc1`, in data set [1], it took 92.2 µg/mL (≈ 307 µM) to reach half-maximal inhibition (IC50) and the IC90 was greater than 100 µg/mL.

For the compound `C/C(=N\Nc1nc(-c2cccs2)cs1)c1ccncc1`, in data set [1], the IC50 was greater than 100 µg/mL and the IC90 is greater than 100 µg/mL.

`COc1ccc(O)c(-c2csc(N/N=C(\C)c3ccccn3)n2)c1`: in data set [1], the IC50 was 6.22 µg/mL (≈ 18.3 µM) and it took 6.78 µg/mL (≈ 19.9 µM) to reach the 90% level (IC90). Also, the CC50 at 72 h in data set [2] is greater than 40 µg/mL. In addition, in data set [3], the selectivity ratio is greater than 5.89.

For `COc1ccc(O)c(-c2csc(N/N=C(\C)c3cccnc3)n2)c1`, in data set [1], the IC50 is greater than 100 µg/mL and the concentration for an effect of 90% (IC90) is greater than 100 µg/mL.

The values are drawn from ChEMBL document CHEMBL1157858, “Synthesis and antituberculosis activity of some N-pyridyl-N'-thiazolylhydrazine derivatives” (Eur J Med Chem, 2010).
